In ChEMBL document CHEMBL4842354, “Synthesis, structure-activity relationships, cocrystallization and cellular characterization of novel smHDAC8 inhibitors for the treatment of schistosomiasis” (Eur J Med Chem, 2021):
pIC50: −log10 of the molar value.

Key:
Schistosoma mansoni [1] = test: Antischistosomal activity against Schistosoma mansoni schistosomula at 20 uM incubated for 48 hrs by Alamar Blue assay; assay type: functional
Summary of the method: (§1)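 S. mansoni newly transformed schistosomula from mechanically transformed cercariae, 100 NTS/well in Medium 199 with 10% FCS, penicillin, streptomycin and rifampicin. Pre-cultured 3 h at 37°C, 5% CO2. Compounds from 20 mM DMSO stocks, final 10 or 20 μM. Alamar Blue added after 48 h exposure, then 24 h more. Resorufin read at Ex 530/Em 590 nm. Live and ethanol-killed larvae as controls; triplicate wells, two biological replicates.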

Histone deacetylase 8 [2] = molecular target: T1, Histone deacetylase 8 (Homo sapiens, UniProt Q9BY41); test: Inhibition of human recombinant HDAC8 using H2N-Arg-His-Lys(Ac)-Lys(Ac)-AMC as substrate after 90 mins by fluorescence based micro plate assay
T1 sequence (Q9BY41 whole entry): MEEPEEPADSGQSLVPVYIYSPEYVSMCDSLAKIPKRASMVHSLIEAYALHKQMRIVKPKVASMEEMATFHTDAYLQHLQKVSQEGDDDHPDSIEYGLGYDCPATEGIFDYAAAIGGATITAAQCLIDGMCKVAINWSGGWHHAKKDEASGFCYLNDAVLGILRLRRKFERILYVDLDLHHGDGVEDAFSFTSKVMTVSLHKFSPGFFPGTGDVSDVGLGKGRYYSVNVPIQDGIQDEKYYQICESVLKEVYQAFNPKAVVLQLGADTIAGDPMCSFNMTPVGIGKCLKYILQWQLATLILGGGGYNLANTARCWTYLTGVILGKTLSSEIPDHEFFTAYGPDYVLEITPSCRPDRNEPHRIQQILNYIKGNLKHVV

[3] = molecular target: T2, Protein deacetylase HDAC6 (Homo sapiens, UniProt Q9UBN7); test: Inhibition of recombinant human HDAC6 using ZMAL as substrate incubated for 90 mins by fluorescence based micro plate assay
T2 sequence (Q9UBN7 whole entry): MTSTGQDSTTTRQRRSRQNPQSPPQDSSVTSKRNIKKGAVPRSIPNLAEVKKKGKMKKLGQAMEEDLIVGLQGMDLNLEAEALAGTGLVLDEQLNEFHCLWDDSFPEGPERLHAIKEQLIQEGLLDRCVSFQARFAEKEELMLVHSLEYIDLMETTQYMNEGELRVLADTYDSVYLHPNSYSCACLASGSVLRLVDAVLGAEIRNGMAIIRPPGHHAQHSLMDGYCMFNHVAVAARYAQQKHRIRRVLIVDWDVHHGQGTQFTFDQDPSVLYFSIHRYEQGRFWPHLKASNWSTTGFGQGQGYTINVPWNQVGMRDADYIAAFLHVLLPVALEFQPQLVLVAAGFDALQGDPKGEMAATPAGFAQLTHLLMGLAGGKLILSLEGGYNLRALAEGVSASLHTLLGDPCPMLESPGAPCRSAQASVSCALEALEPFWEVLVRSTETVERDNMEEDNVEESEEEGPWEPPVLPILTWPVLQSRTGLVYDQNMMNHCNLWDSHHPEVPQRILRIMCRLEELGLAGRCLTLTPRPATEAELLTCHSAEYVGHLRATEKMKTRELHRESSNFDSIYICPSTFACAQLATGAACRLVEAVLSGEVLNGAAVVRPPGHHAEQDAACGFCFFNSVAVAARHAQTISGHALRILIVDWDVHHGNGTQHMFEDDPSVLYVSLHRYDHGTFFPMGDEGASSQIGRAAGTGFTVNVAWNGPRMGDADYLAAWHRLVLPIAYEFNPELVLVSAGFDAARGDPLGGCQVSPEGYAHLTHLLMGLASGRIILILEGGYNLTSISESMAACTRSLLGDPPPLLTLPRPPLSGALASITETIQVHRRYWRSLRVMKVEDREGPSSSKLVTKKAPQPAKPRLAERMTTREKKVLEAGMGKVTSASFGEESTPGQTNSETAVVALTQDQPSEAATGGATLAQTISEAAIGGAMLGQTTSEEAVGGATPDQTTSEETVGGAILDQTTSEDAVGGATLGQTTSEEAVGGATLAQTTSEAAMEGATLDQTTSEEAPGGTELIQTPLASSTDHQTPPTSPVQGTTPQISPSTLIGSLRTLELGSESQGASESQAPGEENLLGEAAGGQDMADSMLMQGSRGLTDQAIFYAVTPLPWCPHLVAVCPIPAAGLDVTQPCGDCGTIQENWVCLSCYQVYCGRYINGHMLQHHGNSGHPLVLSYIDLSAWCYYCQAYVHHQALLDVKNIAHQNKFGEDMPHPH

Histone deacetylase 1 = Histone deacetylase 1 (Homo sapiens, UniProt Q13547); test: Inhibition of recombinant human HDAC1 using ZMAL as substrate incubated for 90 mins by fluorescence based micro plate assay
Histone deacetylase 8 [4] = molecular target: T3, Histone deacetylase 8 (Schistosoma mansoni, UniProt A5H660); test: Inhibition of Schistosoma mansoni HDAC8 using Fluor de Lys as substrate incubated for 90 mins by fluorescence method
T3 sequence (A5H660 whole entry): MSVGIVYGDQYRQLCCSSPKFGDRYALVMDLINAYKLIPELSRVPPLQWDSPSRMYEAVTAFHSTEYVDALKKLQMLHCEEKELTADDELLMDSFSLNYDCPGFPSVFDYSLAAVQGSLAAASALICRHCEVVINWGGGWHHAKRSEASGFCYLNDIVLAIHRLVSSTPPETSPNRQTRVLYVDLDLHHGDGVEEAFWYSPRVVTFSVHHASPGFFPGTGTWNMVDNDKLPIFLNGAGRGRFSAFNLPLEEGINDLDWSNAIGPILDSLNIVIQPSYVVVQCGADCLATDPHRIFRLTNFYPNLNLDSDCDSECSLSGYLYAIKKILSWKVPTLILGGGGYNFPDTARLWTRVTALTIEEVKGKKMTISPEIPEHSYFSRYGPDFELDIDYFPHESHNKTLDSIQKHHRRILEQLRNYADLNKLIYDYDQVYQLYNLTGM
Summary of the method: (§2)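 Recombinant smHDAC8 or hHDAC8 (Romier lab) run to Fluor de Lys HDAC8 kit protocol. Substrate H2N-Arg-His-Lys(Ac)-Lys(Ac)-AMC at 50 μM with increasing inhibitor concentrations, 90 min at 37°C. Stop solution holding inhibitor plus trypsin, then 20 min at 37°C to release AMC. Fluorescence read at Ex 355/Em 460 nm.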

Schistosoma mansoni [5] = test: Antischistosomal activity against Schistosoma mansoni schistosomula at 10 uM incubated for 48 hrs by Alamar Blue assay; assay type: functional; summary of the method: as §1
HEK293 = test: Cytotoxicity against human HEK293 assessed as reduction in cell viability at 50 uM measured for 24 hrs by Alamar Blue assay; assay type: cell-based; settings: hek293, 24 h
Summary of the method: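 HEK293 cells in DMEM with 10% FCS and 5 mM glutamine at 37°C, 5% CO2, seeded at 1.5×10^3 cells/well. Compounds added at 50 μM. AlamarBlue added after 24 h and incubated a further 21 h. Resorufin fluorescence read at Ex 530/Em 590 nm. Triplicates; daunorubicin positive control.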

[6] = molecular target: T4, Histone deacetylase 8 (Homo sapiens) (UniProt Q9BY41); test: Inhibition of human recombinant HDAC8 at 1 uM using H2N-Arg-His-Lys(Ac)-Lys(Ac)-AMC as substrate after 90 mins by fluorescence based micro plate assay; summary of the method: as §2
T4 sequence (whole entry): T1 sequence (Q9BY41 whole entry)

Sequence of Histone deacetylase 1 (Q13547 whole entry): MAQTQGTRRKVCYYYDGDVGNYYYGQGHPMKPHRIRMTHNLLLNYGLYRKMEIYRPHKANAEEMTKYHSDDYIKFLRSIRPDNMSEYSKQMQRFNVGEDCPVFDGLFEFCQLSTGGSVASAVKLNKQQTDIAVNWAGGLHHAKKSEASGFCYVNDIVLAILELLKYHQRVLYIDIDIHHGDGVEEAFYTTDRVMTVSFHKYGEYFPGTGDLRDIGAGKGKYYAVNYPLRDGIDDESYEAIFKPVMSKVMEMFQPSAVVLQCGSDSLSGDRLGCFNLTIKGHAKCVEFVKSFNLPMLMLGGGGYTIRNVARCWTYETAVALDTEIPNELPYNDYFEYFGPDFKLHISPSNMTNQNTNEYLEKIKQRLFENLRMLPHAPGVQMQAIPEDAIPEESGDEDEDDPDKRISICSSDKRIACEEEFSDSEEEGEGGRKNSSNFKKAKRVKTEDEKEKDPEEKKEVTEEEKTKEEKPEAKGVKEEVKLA

Compound	pIC50 (Histone deacetylase 8 [2])	pIC50 [3]	pIC50 (Histone deacetylase 1)	pIC50 (Histone deacetylase 8 [4])	inhibition [6] [%]	Activity (Schistosoma mansoni [1]) [%]	Activity (Schistosoma mansoni [5]) [%]	Activity (HEK293) [%]
CSc1ccc(C(=O)NO)cc1NC(=O)c1ccc(-c2ccccc2)cc1	6.66	5.82	5.41	7.00	–	64.9	57.4	82.3
Cc1ccc(C(=O)NO)cc1NC(=O)c1cccc(OCc2c(Cl)cccc2Cl)c1	–	–	–	6.28	34	22.3	38.4	66.6
COc1ccc(C(=O)NO)cc1NCc1cccc2c1oc1ccccc12	6.07	–	–	6.35	–	–	–	–
COc1ccc(C(=O)NO)cc1C(=O)Nc1ccc2sccc2c1	7.00	–	–	6.66	–	77.1	82.1	95.6
COc1ccc(C(=O)Nc2cc(C(=O)NO)ccc2OC)c(OC)c1	–	–	–	5.68	63	66.5	65.3	88.4
COc1ccc(C(=O)NO)cc1NC(=O)c1ccc2[nH]c3c(c2c1)CN(C)CC3.Cl	6.54	–	–	6.70	–	100	98	71.1
COc1ccc(C(=O)NO)cc1C(=O)Nc1ccc(Cl)cc1Cl	–	–	–	6.74	31	83.4	88.2	58.3
CCCOc1ccc(C(C)=O)cc1C(=O)Nc1cc(C(=O)NO)ccc1C	6.85	7.70	6.44	6.96	–	34	45.2	68.8
COc1ccc(C(=O)NO)cc1NC(=O)c1ccc(OC(C)C)cc1	–	–	–	6.14	–	56.2	72.6	93.1
COc1ccc(C(=O)NO)cc1NC(=O)c1cccc2c1/C(=N/O)c1ccccc1-2	6.82	–	–	6.49	–	96	98.5	76.6
Cc1ccc(C(=O)NO)cc1C(=O)Nc1ccc(Cl)cc1	–	6.22	5.47	6.48	–	50.2	69.1	67.6
O=C(C1CCCCC1)N1CC(=O)N2CCc3ccccc3C2C1 (stereo not drawn) [PRAZIQUANTEL]	–	–	–	–	–	88.9	92.1	99.3
CCOc1ccc(C(C)=O)cc1NC(=O)c1cc(C(=O)NO)ccc1OC	–	–	–	6.48	61	56.7	64.3	59.9
CCOc1ccc(C(C)=O)cc1NC(=O)c1cc(C(=O)NO)ccc1Cl	6.66	6.96	4.74	6.85	–	33.1	57	60.6
CCOc1ccc(C(C)=O)cc1NC(=O)c1cc(C(=O)NO)ccc1C	7.15	–	–	6.68	–	37	42.1	87.7

Further compounds by rising pIC50 (Histone deacetylase 8 [4]), results first:

pIC50 (Histone deacetylase 8 [2])	pIC50 [3]	pIC50 (Histone deacetylase 1)	pIC50 (Histone deacetylase 8 [4])	inhibition [6] [%]	Compound	Activity (Schistosoma mansoni [1]) [%]	Activity (Schistosoma mansoni [5]) [%]	Activity (HEK293) [%]
–	–	–	6.14	66	CCCOc1ccc(C(=O)Nc2cc(C(=O)NO)ccc2OC)cc1	51.6	70.7	93.2
–	–	–	6.21	59	COc1ccc(C(=O)NO)cc1NC(=O)c1cccc(OCc2ccccc2)c1	56.2	61	95.4
–	–	–	6.24	29	COc1ccc(C(=O)NO)cc1NC(=O)c1nc2ccccc2[nH]1	47.1	69.5	83.5
–	–	–	6.35	60	Cc1ccc(C(=O)NO)cc1NC(=O)c1cccc(OCc2ccccc2)c1	46.5	67.3	81.4
6.74	–	–	6.48	–	COc1ccc(C(=O)NO)cc1NC(=O)c1cccc2cccnc12	40	62	77
–	–	–	6.49	48	COc1ccc(C(=O)NO)cc1NC(=O)c1ccc(-c2ccc(F)cc2)cc1Cl	60.5	74.6	83.5
–	–	–	6.51	–	COc1ccc(C(=O)NO)cc1C(=O)Nc1ccc(Cl)cc1	59.2	77.3	27.5
6.89	6.41	–	6.54	–	COc1ccc(C(=O)NO)cc1NC(=O)c1ccc(-c2ccccc2)cc1	33.4	64.8	12.3
7.05	–	–	6.54	–	COc1ccc(C(C)=O)cc1NC(=O)c1cc(C(=O)NO)ccc1Cl	32.3	62.6	89.1
–	–	–	6.55	25	O=C(NO)c1ccc(Cl)c(NC(=O)c2ccc(-c3ccc(F)cc3)cc2Cl)c1	56.6	63.4	82.2
7.05	–	–	6.74	–	COc1ccc(C(C)=O)cc1NC(=O)c1cc(C(=O)NO)ccc1C	69.5	75.2	94.8
6.64	5.11	4.68	7.00	–	CCOc1ccc(C(=O)NO)cc1NC(=O)c1ccc(Cl)cc1Cl	56.4	56.2	86.8
